# An excerpt weighted towards active compounds, which were near 2.2% of everything screened.
# FGF22 binding: binders of human FGF22 protein, primary screen, FGF22 synaptogenesis inhibitor project, biophysical, thermal shift, single point | activity (Tm shift, normalised), % at 9.99 µM | Fibroblast growth factor 22 (Homo sapiens), Q9HCT0 | recombinant FGF22 thermal shift, SYPRO orange fluorescence; percent of sucrose octasulfate shift, DMSO zero | actives 1.5% (n = 340,000);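 active means mean Tm shift, scaled 0 neutral to 100 positive control, at about 1.3% or above, every replicate too, limit read from the data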
# Target sequence (Q9HCT0 whole entry, looked up): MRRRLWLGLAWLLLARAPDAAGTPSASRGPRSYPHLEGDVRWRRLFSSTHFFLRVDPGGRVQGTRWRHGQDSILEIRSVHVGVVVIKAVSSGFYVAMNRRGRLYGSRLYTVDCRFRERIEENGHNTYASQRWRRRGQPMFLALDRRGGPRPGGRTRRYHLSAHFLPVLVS
# PGC1a acetyl inh: inhibitors of PGC1a acetylation signal, primary screen, cell-based, U2OS, AlphaScreen, inhibitor mode | inhibition, % at 15.6 µM | actives 0.17% (n = 350,000) | AlphaScreen anti-acetyl-lysine; with virally co-expressed GCN5 acetyltransferase;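 active means every replicate shows inhibition of at least 40%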;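 further: 0% = neutral control wells and 100% = positive control wells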
# SIRT5 inh: SIRT5 desuccinylase inhibitors, primary screen, biochemical, fluorescence imaging, single point, set 5. inhibition, % at 15 µM. Purified SirT5, succinyl-peptide AMC, trypsin-coupled fluorescence. NAD-dependent protein deacylase sirtuin-5, mitochondrial (Homo sapiens), Q9NXA8. actives 1.1% (n = 330,000). AID 652115, 2013; in the data active means inhibition above about 15%
# Target sequence (Q9NXA8 whole entry, looked up): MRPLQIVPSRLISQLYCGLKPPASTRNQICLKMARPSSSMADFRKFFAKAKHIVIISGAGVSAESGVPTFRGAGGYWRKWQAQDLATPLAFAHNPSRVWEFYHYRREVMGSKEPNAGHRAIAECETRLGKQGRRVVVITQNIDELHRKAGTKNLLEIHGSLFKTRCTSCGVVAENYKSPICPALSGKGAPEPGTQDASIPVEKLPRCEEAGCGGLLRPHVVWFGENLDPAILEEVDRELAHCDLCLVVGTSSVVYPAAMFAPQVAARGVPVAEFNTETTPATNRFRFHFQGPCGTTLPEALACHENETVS
# FN deposit inh: inhibitors of fibronectin matrix deposition, primary screen, AH1F cells, Alexa488-fibronectin fluorescence, plate reader. AH1F fibroblasts, overnight. inhibition, % at 12.6 µM. actives 0.086% (n = 350,000). AID 743247, 2014;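 active means mean inhibition across replicates of 30% or more, regardless of how many single replicates reach that level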;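 further: positive control wells lacked labelled fibronectin entirely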
#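 test system = AH1F fibroblasts assembling fluorescent fibronectin matrix | quantity = 10000 AH1F cells per well | buffer or medium = DMEM plus 2% serum, read in PBS | doses = single dose, pinned | incubation = 1 h cell attachment, overnight exposure to compound and label | detection = fluorescence at 485 nm excitation, 525 nm emission | read-out basis = inhibition from reduced deposited-fibronectin fluorescence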
# ERAP1 inh: human ERAP1 aminopeptidase inhibitors, primary screen, biochemical, single point, plate reader; Endoplasmic reticulum aminopeptidase 1 (Homo sapiens), Q9NZ08; inhibition, % at 10.7 µM; actives 0.15% (n = 340,000); AID 652197, 2013; recombinant ERAP1, Leu-AMC fluorescence, 60 min;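 active means mean replicate inhibition of at least 30%, or all replicates individually reaching that 30% level; inactive means mean below 30% and not every replicate reaching it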;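 further: 0% = neutral control wells and 100% = L-leucinethiol positive control wells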
# * hit, by the source's call; ? = inconclusive; · = not tested or not shown.
SMILES,FGF22 binding,PGC1a acetyl inh,SIRT5 inh,FN deposit inh,ERAP1 inh
CO[C@H]1CN(C)C(=O)c2ccc(NC(=O)c3nc4ccccc4s3)cc2OC[C@H](C)NC[C@@H]1C,-1,-8,1,-15,-1
Cc1noc(C)c1S(=O)(=O)Nc1ccc2c(c1)C(=O)N([C@@H](C)CO)C[C@@H](C)[C@@H](CN(C)S(=O)(=O)c1ccc(Cl)cc1)OCCCC[C@H](C)O2,-1,·,8,-8,2
CCOC(=O)c1[nH]c(C)c(C(=O)OCC)c1C,0,-15,·,-5,·
COc1ccc(NC(=O)Nc2ccc3c(c2)C(=O)N([C@H](C)CO)C[C@H](C)[C@@H](CN(C)Cc2ccc(-c4ccccc4)cc2)O3)cc1,0,-22,10,·,-4
C[C@H](CO)N1C[C@H](C)[C@@H](CN(C)Cc2ccc(C(F)(F)F)cc2)Oc2ccc(N(C)C)cc2CC1=O,-1,-13,17*,·,2
CC(C)CNc1ncnc2[nH]ncc12,44*,0,·,-6,2
Cc1ccc(S(=O)(=O)N(C)C[C@@H]2Oc3ccc(NC(=O)Nc4ccc(F)cc4)cc3C(=O)N([C@H](C)CO)C[C@H]2C)cc1,0,-6,6,·,3
O=C(Nc1ccc(F)cc1)Nc1ccccc1NS(=O)(=O)c1cccs1,49*,-7,2,-9,-6
O=C(CCCCn1ccc(=O)[nH]c1=O)Nc1ccc(O)c(C(=O)O)c1,43*,15,·,-9,4
Cc1ccc(OCCSc2nc3ccccc3n2CC(=O)O)cc1,0,17,16*,-2,4
O=C(NCC1CC1)[C@@H]1[C@@H](CO)[C@@H]2Cn3c(ccc(-c4ccccc4)c3=O)[C@@H]2N1Cc1cocn1,0,·,-6,·,2
Cc1cc(C)c(C(=O)C(C)OC(=O)Cc2n[nH]c(=O)c3ccccc23)cc1C (stereo not given),0,2,15*,·,-4
COc1ccc2c(c1)CCc1c(C(=O)Nc3ccn(Cc4ccc(C)cc4)n3)noc1-2,28*,1,-4,·,0
C[C@@H]1CN([C@@H](C)CO)C(=O)c2cc(NC(=O)C3CCCCC3)ccc2O[C@@H]1CN(C)CC1CC1,0,7,-7,·,3
CO[C@H]1CN(C)C(=O)c2cc(NC(=O)c3nc4ccccc4s3)ccc2OC[C@H](C)N(Cc2cncnc2)C[C@@H]1C,0,-1,15*,14,·
C[C@H](CO)N1C[C@H](C)[C@H](CN(C)C(=O)Nc2ccccc2)Oc2ccc(NC(=O)Cc3cn(C)c4ccccc34)cc2C1=O,0,-1,-3,·,-1
C[C@@H]1CN([C@H](C)CO)C(=O)c2cc(NC(=O)c3ccccc3)ccc2O[C@@H](C)CCCCO[C@@H]1CN(C)C(=O)c1ccccc1,1.4*,3,·,-1,·
C[C@H](CO)N1C[C@H](C)[C@H](CN(C)Cc2ccc(C(=O)O)cc2)Oc2c(NS(=O)(=O)c3ccc(Cl)cc3)cccc2C1=O,0,3,3,·,1
Cc1noc(C)c1NC(=O)N(C)C[C@@H]1Oc2ccc(NS(=O)(=O)c3cccs3)cc2CC(=O)N([C@H](C)CO)C[C@H]1C,0,0,·,·,·
CCC(=O)Nc1ccc2c(c1)OC[C@@H](C)N(C(=O)COC)C[C@@H](C)[C@H](OC)CN(C)C2=O,0,-1,-5,-9,-2
Cc1cc(OCC(=O)NNC(=O)c2cnccn2)cc(C)c1Cl,0,85*,1,·,1
Nc1nc2c(s1)COc1ccccc1-2,43*,6,-4,2,2
CN(C(=O)CSc1nc(-c2ccc(C(C)(C)C)cc2)c(C#N)c(=O)[nH]1)C1CCCCC1,0,35,17*,-3,1
C#Cc1ccc([C@@H]2C=C(C(=O)Nc3ccccc3)O[C@H](OCC)[C@H]2CCCO)cc1,0,10,6,0,-1
CC[C@@]1(C(=O)OC)N[C@H](CN(C)C(C)=O)[C@@H]2C(=O)N(Cc3ccccc3)C(=O)[C@@H]21,44*,·,·,-6,0
SMILES,FGF22 binding,PGC1a acetyl inh,SIRT5 inh,FN deposit inh,ERAP1 inh
Cc1noc(C)c1S(=O)(=O)Nc1ccc2c(c1)C(=O)N([C@H](C)CO)C[C@H](C)[C@@H](CN(C)Cc1ccc(C(F)(F)F)cc1)OCCCC[C@@H](C)O2,0,6,13,·,0
CN(C)C(=S)Nc1cccc(-c2n[nH]c(=S)o2)c1,0,·,-3,7,-13
CC(C)S(=O)(=O)C1=NSC2=NC(=O)/C(=C\c3ccc(-c4cccc(C(=O)O)c4)o3)C(=N)N21,·,·,21*,3,·
O=C(COC(=O)CNC(=O)c1ccccc1)NC1CCCCC1,0,·,-2,0,-2
C[C@H]1CN([C@@H](C)CO)C(=O)Cc2cc(NS(=O)(=O)c3ccccc3)ccc2O[C@H]1CN(C)CC1CCCCC1,0,·,2,·,0
CCC(C(=O)Nc1cc(Cl)ccc1OC)c1ccccc1 (stereo not given),43*,-7,-1,0,-2
CN(C)C(=O)C[C@@H]1CC[C@H](NC(=O)NC2CCCCC2)[C@H](CO)O1,0,8,1,-4,-2
Cc1n(N)c2ccccc2[n+]1CC(=O)c1ccccc1,43*,-8,-2,10,5
COc1ccc(S(=O)(=O)Nc2ccc3c(c2)C(=O)N([C@@H](C)CO)C[C@@H](C)[C@H](CN(C)S(=O)(=O)c2ccc(Cl)cc2)OCCCC[C@H](C)O3)cc1,0,?,1,-6,2
O=C(N[C@H]1C=C[C@@H](CC(=O)N2CCOCC2)O[C@@H]1CO)c1ccccn1,0,1,-1,0,0
CSc1ccccc1C(=O)C1CCCN(Cc2c(C)n(C)n(-c3ccccc3)c2=O)C1 (stereo not given),0,-2,1,0,-5
CO[C@@H]1CN(C)C(=O)c2cc(NC(=O)c3cc(C)on3)ccc2OC[C@@H](C)NC[C@@H]1C,0,12,-12,-10,·
S=C(NCc1ccccn1)Nc1ccccc1,44*,8,0,9,-2
CN(C[C@H]1N[C@@H](CO)[C@@H]1c1ccc(C2=CCCC2)cc1)C(=O)c1cccc(F)c1,0,76*,-11,-34,-6
